# Assay results: article PMC4306711 (The Journal of General Physiology, 2015)
# Read-outs that look alike come from different tables or passages of the source.
# B1: TsVII: β-scorpion toxin from the Brazilian scorpion Tityus serrulatus (protein, UniProt P15226 21-81, looked up)
# Beta-mammal/insect toxin Ts1: KEGYLMDHEGCKLSCFIRPSGYCGRECGIKKGSSGYCAWPACYCYGLPNWVKVWDRATNKC
# modifications: ends and bridges not checked
# Assays:
# Kv1.1 = conditions: ref Crest et al., 1992; cited from earlier work
# Kv1.3 = conditions: ref Crest et al., 1992; cited from earlier work
# Nav channel = conditions: ref Crest et al., 1992; cited from earlier work
# [1] = tested on: rNav1.2a/Kv2.1 VSD IV paddle chimera; format: cell-based, rat
# [2] = tested on: rNav1.2a/Kv2.1 VSD II paddle chimera; format: cell-based, rat
# WT rKv2.1 = test: Two-electrode voltage-clamp of WT rKv2.1 in Xenopus oocytes; format: cell-based, rat; conditions: 1 µM toxin; 300-ms depolarization to 0 mV, holding −90 mV, tail −60 mV
# [3] = tested on: rNav1.2a/Kv2.1 VSD IV R1629A/L1630A paddle chimera; format: cell-based, rat; conditions: 100 nM AaHII; holding −10 mV, 300-ms step after −150 mV, tail −150 mV
# [4] = tested on: isolated rNav1.2a VSD IV paddle motif; test: SPR with immobilized rNav1.2a VSD IV paddle peptide; format: binding, rat; conditions: 50 fmol peptide, heterogeneous ligand model, n = 3
# Outline: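 Biotinylated synthetic VSD IV paddle peptide (~50 fmol) captured on neutravidin amine-coupled to a CM5 chip. Run at 25°C in 50 mM phosphate, pH 7.2. Toxin at 15–2,000 nM injected at 20 µl/min after a steady baseline; control flow cell subtracted; regenerated with 1 M NaCl (15 s, 30 µl/min). Bulk signal excluded, then fitted to a two-site heterogeneous ligand model; n = 3, mean ± SD.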
# [5] = tested on: isolated rNav1.2a VSD II paddle motif; test: SPR with immobilized rNav1.2a VSD II paddle peptide; format: binding, rat; conditions: up to 20 µM toxin, 25°C
# rNav1.2a = conditions: cited from earlier work
# [6] = tested on: rNav1.2a/Kv2.1 VSD IV paddle chimera; conditions: electrophysiology; ref Bosmans et al., 2008; cited from earlier work
# [7] = molecular target: rNav1.2a/Kv2.1 VSD IV chimera R1629A; conditions: read-out: apparent KD, VSD IV chimera R1629A, ref Bosmans et al., 2008; cited from earlier work
# [8] = molecular target: rNav1.2a/Kv2.1 VSD IV chimera L1630A; conditions: read-out: apparent KD, VSD IV chimera L1630A, ref Bosmans et al., 2008; cited from earlier work
# [9] = tested on: rNav1.2a/Kv2.1 VSD II paddle chimera; conditions: ref Bosmans et al., 2008; cited from earlier work
# [10] = SPR, Biacore T200, 25°C, pH 7.2, 15–2,000 nM, mean ± SD
molecule,measurement,setting,value
kaliotoxin [KTX],Kv1.1 pore block,Kv1.1,blocks
same,Kv1.3 pore block,Kv1.3,blocks
same,influence on Nav channel function,Nav channel,does not influence Nav channel function
CssIV: β-scorpion toxin from Centruroides suffusus suffusus,influence on VSD IV chimera,"[1]; 1 µM toxin, n = 3, holding −90 mV, tail −60 mV",does not influence the VSD IV chimera
same,"depolarizing shift in V1/2, VSD II chimera","[2]; 1 µM toxin, Boltzmann fit, n = 3, holding −90 mV, tail −60 mV",~14 mV
same,"V1/2 in the presence of toxin, VSD II chimera","[2]; 1 µM toxin, control 33 ± 2 mV, mean ± SEM, n = 3, holding −90 mV, tail −60 mV",47 ± 1 mV
same,concentration required to begin inhibiting the rNav1.2a/Kv2.1 VSD II paddle chimera,"[2]; Xenopus oocytes, ∼22°C",1 µM
AaHI: α-scorpion toxin from Androctonus australis Hector,effect on WT Kv2.1 K^+ current,WT rKv2.1,insensitive
same,"voltage-dependent K^+ current inhibition, VSD IV paddle chimera","[1]; 100 nM toxin, 300-ms depolarization, holding −90 mV",robust voltage-dependent K^+ current inhibition
same,"depolarizing shift in midpoint (V1/2), VSD IV paddle chimera","[1]; 100 nM toxin, Boltzmann fit, n = 3, holding −90 mV, tail −60 mV",~15 mV
AaHII: α-scorpion toxin from Androctonus australis Hector,inhibition of WT rNav1.2a/Kv2.1 VSD IV chimera compared with double mutant,[1]; 100 nM AaHII,influenced to a much lesser extent
same,inhibition of R1629A/L1630A double mutant chimera,[3],strongly inhibits the double mutant
same,dissociation rate constant kd1,[4]; [10],0.000979 ± 0.00014 s⁻¹
same,dissociation rate constant kd2,[4]; [10],0.0281 ± 0.0058 s⁻¹
same,high affinity KD1 (kd1/ka1),[4]; [10],479 ± 241 nM
same,RUmax1,[4]; high affinity site,135
same,RUmax2,[4]; lower affinity site,23
same,SPR effect on VSD II paddle motif at high toxin concentration,[5],did not notice an effect
same,Kd,"rNav1.2a; read-out: affinity for WT rNav1.2a, WT rNav1.2a, ref Wang et al., 2011",~5 nM
same,binding to VSD IV paddle (rNav1.2a/Kv2.1 chimeras),[6],shown to bind to the VSD IV paddle motif in rNav1.2a
same,Kd,[7],235 ± 24 nM
same,Kd,[8],205 ± 23 nM
same,interaction with rNav1.2a/Kv2.1 VSD II paddle chimera,[9],no interaction was observed
B1,Kd,"rNav1.2a; read-out: apparent KD, rNav1.2a, ref Bosmans et al., 2008",25 to 121 nM
same,binding to VSD IV paddle (rNav1.2a/Kv2.1 chimeras),[6],can also bind to the VSD IV paddle
